Measured values as given in ChEMBL document CHEMBL3608216, “Synthesis and evaluation of novel pleuromutilin derivatives with a substituted pyrimidine moiety” (2015).
≈ marks a conversion by molar mass, not a printed value.

test system: Staphylococcus aureus; assay: Antibacterial activity against […] Staphylococcus aureus ATCC 29213 after 24 to 48 hrs by agar dilution method; assay type: functional; conditions: not given
Outline: (§1)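 Agar dilution per NCCLS. Compounds at 1.28 mg/mL stock in 15%–30% DMSO/water, two-fold serial dilutions (11 total) in water, mixed 1:10 into hot Mueller-Hinton agar. Inocula from blood slants adjusted to about 10^5–10^6 CFU/mL in 0.90% saline, spotted onto plates, incubated 36.5 °C for 24–48 h. MIC is the lowest concentration giving complete growth inhibition. Run in triplicate.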

SMILES | MIC [µg/mL]
C=C[C@]1(C)C[C@@H](OC(=O)CSc2nc(O)cc(NC(=O)[C@@H]3CCCCN3)n2)[C@]2(C)[C@H](C)CC[C@]3(CCC(=O)[C@H]32)[C@@H](C)[C@@H]1O | 4 (≈ 6.51 µM)
C=C[C@]1(C)C[C@@H](OC(=O)CSc2nc(N)cc(OC)n2)[C@]2(C)[C@H](C)CC[C@]3(CCC(=O)[C@H]32)[C@@H](C)[C@@H]1O | 1 (≈ 1.93 µM)
C=C[C@]1(C)C[C@@H](OC(=O)CSc2nc(N)cc(O)n2)[C@]2(C)[C@H](C)CC[C@]3(CCC(=O)[C@H]32)[C@@H](C)[C@@H]1O | 0.25 (≈ 0.496 µM)
C=C[C@]1(C)C[C@@H](OC(=O)CSc2nc(N)cc(=O)n2C)[C@]2(C)[C@H](C)CC[C@]3(CCC(=O)[C@H]32)[C@@H](C)[C@@H]1O | 2 (≈ 3.86 µM)
C=C[C@]1(C)C[C@@H](OC(=O)CSc2nc(O)cc(NC(=O)[C@@H](N)C(C)C)n2)[C@]2(C)[C@H](C)CC[C@]3(CCC(=O)[C@H]32)[C@@H](C)[C@@H]1O | 2 (≈ 3.32 µM)
C=C[C@]1(C)C[C@@H](OC(=O)CSc2nc(O)cc(NC(=O)[C@H](N)C(C)C)n2)[C@]2(C)[C@H](C)CC[C@]3(CCC(=O)[C@H]32)[C@@H](C)[C@@H]1O | 1 (≈ 1.66 µM)
C=C[C@]1(C)C[C@@H](OC(=O)CSc2nc(O)cc(NC(=O)[C@H]3CCCCN3)n2)[C@]2(C)[C@H](C)CC[C@]3(CCC(=O)[C@H]32)[C@@H](C)[C@@H]1O | 8 (≈ 13 µM)
C=C[C@]1(C)C[C@@H](OC(=O)CSCCN(CC)CC)[C@]2(C)[C@H](C)CC[C@]3(CCC(=O)[C@H]32)[C@@H](C)[C@@H]1O.O=C(O)/C=C/C(=O)O [TIAMULIN FUMARATE] | 0.5

test system: Escherichia coli; assay: Antibacterial activity against Escherichia coli ATCC 25922 after 24 to 48 hrs by agar dilution method; assay type: functional; conditions: not given
Outline: (§2)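 Agar dilution per NCCLS. Compounds were dissolved in 15%–30% DMSO in water, serially two-fold diluted in distilled water (11 dilutions) and incorporated into hot Mueller–Hinton agar at a tenfold further dilution. Inocula from blood slants were adjusted to about 10^5–10^6 CFU/mL in 0.90% saline and spotted onto the plates, then incubated at 36.5 °C for 24–48 h. MIC was the lowest concentration giving complete growth inhibition; run in triplicate.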

SMILES | MIC [µg/mL]
C=C[C@]1(C)C[C@@H](OC(=O)CSc2nc(O)cc(NC(=O)[C@@H]3CCCCN3)n2)[C@]2(C)[C@H](C)CC[C@]3(CCC(=O)[C@H]32)[C@@H](C)[C@@H]1O | 16 (≈ 26 µM)
C=C[C@]1(C)C[C@@H](OC(=O)CSc2nc(N)cc(OC)n2)[C@]2(C)[C@H](C)CC[C@]3(CCC(=O)[C@H]32)[C@@H](C)[C@@H]1O | 32 (≈ 61.8 µM)
C=C[C@]1(C)C[C@@H](OC(=O)CSc2nc(O)cc(NC(C)=O)n2)[C@]2(C)[C@H](C)CC[C@]3(CCC(=O)[C@H]32)[C@@H](C)[C@@H]1O | 8 (≈ 14.7 µM)
C=C[C@]1(C)C[C@@H](OC(=O)CSc2nc(N)cc(O)n2)[C@]2(C)[C@H](C)CC[C@]3(CCC(=O)[C@H]32)[C@@H](C)[C@@H]1O | 16 (≈ 31.8 µM)
C=C[C@]1(C)C[C@@H](OC(=O)CSc2nc(N)cc(=O)n2C)[C@]2(C)[C@H](C)CC[C@]3(CCC(=O)[C@H]32)[C@@H](C)[C@@H]1O | 32 (≈ 61.8 µM)
C=C[C@]1(C)C[C@@H](OC(=O)CSc2nc(O)cc(NC(=O)[C@@H](N)C(C)C)n2)[C@]2(C)[C@H](C)CC[C@]3(CCC(=O)[C@H]32)[C@@H](C)[C@@H]1O | 32 (≈ 53.1 µM)
C=C[C@]1(C)C[C@@H](OC(=O)CSc2nc(O)cc(NC(=O)[C@H](N)C(C)C)n2)[C@]2(C)[C@H](C)CC[C@]3(CCC(=O)[C@H]32)[C@@H](C)[C@@H]1O | 64 (≈ 106 µM)
C=C[C@]1(C)C[C@@H](OC(=O)CSc2nc(O)cc(NC(=O)[C@H]3CCCCN3)n2)[C@]2(C)[C@H](C)CC[C@]3(CCC(=O)[C@H]32)[C@@H](C)[C@@H]1O | 32 (≈ 52 µM)
C=C[C@]1(C)C[C@@H](OC(=O)CSCCN(CC)CC)[C@]2(C)[C@H](C)CC[C@]3(CCC(=O)[C@H]32)[C@@H](C)[C@@H]1O.O=C(O)/C=C/C(=O)O [TIAMULIN FUMARATE] | 8

test system: Bacillus subtilis; assay: Antibacterial activity against Bacillus subtilis […] after 24 to 48 hrs by agar dilution method; assay type: functional; conditions: not given; outline: as §2

SMILES | MIC [µg/mL]
C=C[C@]1(C)C[C@@H](OC(=O)CSc2nc(O)cc(NC(=O)[C@@H]3CCCCN3)n2)[C@]2(C)[C@H](C)CC[C@]3(CCC(=O)[C@H]32)[C@@H](C)[C@@H]1O | 16 (≈ 26 µM)
C=C[C@]1(C)C[C@@H](OC(=O)CSc2nc(N)cc(OC)n2)[C@]2(C)[C@H](C)CC[C@]3(CCC(=O)[C@H]32)[C@@H](C)[C@@H]1O | 16 (≈ 30.9 µM)
C=C[C@]1(C)C[C@@H](OC(=O)CSc2nc(O)cc(NC(C)=O)n2)[C@]2(C)[C@H](C)CC[C@]3(CCC(=O)[C@H]32)[C@@H](C)[C@@H]1O | 32 (≈ 58.6 µM)
C=C[C@]1(C)C[C@@H](OC(=O)CSc2nc(N)cc(O)n2)[C@]2(C)[C@H](C)CC[C@]3(CCC(=O)[C@H]32)[C@@H](C)[C@@H]1O | 32 (≈ 63.5 µM)
C=C[C@]1(C)C[C@@H](OC(=O)CSc2nc(N)cc(=O)n2C)[C@]2(C)[C@H](C)CC[C@]3(CCC(=O)[C@H]32)[C@@H](C)[C@@H]1O | 16 (≈ 30.9 µM)
C=C[C@]1(C)C[C@@H](OC(=O)CSc2nc(O)cc(NC(=O)[C@@H](N)C(C)C)n2)[C@]2(C)[C@H](C)CC[C@]3(CCC(=O)[C@H]32)[C@@H](C)[C@@H]1O | 16 (≈ 26.5 µM)
C=C[C@]1(C)C[C@@H](OC(=O)CSc2nc(O)cc(NC(=O)[C@H](N)C(C)C)n2)[C@]2(C)[C@H](C)CC[C@]3(CCC(=O)[C@H]32)[C@@H](C)[C@@H]1O | 8 (≈ 13.3 µM)
C=C[C@]1(C)C[C@@H](OC(=O)CSc2nc(O)cc(NC(=O)[C@H]3CCCCN3)n2)[C@]2(C)[C@H](C)CC[C@]3(CCC(=O)[C@H]32)[C@@H](C)[C@@H]1O | 16 (≈ 26 µM)
C=C[C@]1(C)C[C@@H](OC(=O)CSCCN(CC)CC)[C@]2(C)[C@H](C)CC[C@]3(CCC(=O)[C@H]32)[C@@H](C)[C@@H]1O.O=C(O)/C=C/C(=O)O [TIAMULIN FUMARATE] | 32

test system: Staphylococcus aureus; assay: Antibacterial activity against […] Staphylococcus aureus in iv dosed neutropenic mouse systemic infection model assessed as increase in mouse survival measured on day 4; assay type: functional; conditions: not given
Outline: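 Male and female mice made neutropenic with ip cyclophosphamide, 150 mg/kg for four days, then 100 mg/kg one day before inoculation. Infected ip with 0.5 mL MRSA at 10^9 CFU/mL, 10 per group. About 1 h later dosed iv at 2, 3, 4.46, 6.64 and 10 mg/kg in 0.5 mL soybean lecithin:sterile water (1:30). Endpoint was survival at day 4. ED50 calculated by Reed–Muench using the Hill equation.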

SMILES | Activity
C=C[C@]1(C)C[C@@H](OC(=O)CSCCN(CC)CC)[C@]2(C)[C@H](C)CC[C@]3(CCC(=O)[C@H]32)[C@@H](C)[C@@H]1O.O=C(O)/C=C/C(=O)O [TIAMULIN FUMARATE] | Dose-dependent effect

same assay, conditions: 96 h

SMILES | ED50 [mg/kg]
C=C[C@]1(C)C[C@@H](OC(=O)CSCCN(CC)CC)[C@]2(C)[C@H](C)CC[C@]3(CCC(=O)[C@H]32)[C@@H](C)[C@@H]1O.O=C(O)/C=C/C(=O)O [TIAMULIN FUMARATE] | 5.95

test system: Staphylococcus epidermidis; assay: Antibacterial activity against […] Staphylococcus epidermidis ATCC 35984 after 24 to 48 hrs by agar dilution method; assay type: functional; conditions: RP62A; outline: as §1

SMILES | MIC [µg/mL]
C=C[C@]1(C)C[C@@H](OC(=O)CSc2nc(O)cc(NC(=O)[C@@H]3CCCCN3)n2)[C@]2(C)[C@H](C)CC[C@]3(CCC(=O)[C@H]32)[C@@H](C)[C@@H]1O | 1 (≈ 1.63 µM)
C=C[C@]1(C)C[C@@H](OC(=O)CSc2nc(N)cc(OC)n2)[C@]2(C)[C@H](C)CC[C@]3(CCC(=O)[C@H]32)[C@@H](C)[C@@H]1O | 0.5 (≈ 0.966 µM)
C=C[C@]1(C)C[C@@H](OC(=O)CSc2nc(N)cc(O)n2)[C@]2(C)[C@H](C)CC[C@]3(CCC(=O)[C@H]32)[C@@H](C)[C@@H]1O | 0.125 (≈ 0.248 µM)
C=C[C@]1(C)C[C@@H](OC(=O)CSc2nc(N)cc(=O)n2C)[C@]2(C)[C@H](C)CC[C@]3(CCC(=O)[C@H]32)[C@@H](C)[C@@H]1O | 1 (≈ 1.93 µM)
C=C[C@]1(C)C[C@@H](OC(=O)CSc2nc(O)cc(NC(=O)[C@@H](N)C(C)C)n2)[C@]2(C)[C@H](C)CC[C@]3(CCC(=O)[C@H]32)[C@@H](C)[C@@H]1O | 0.5 (≈ 0.829 µM)
C=C[C@]1(C)C[C@@H](OC(=O)CSc2nc(O)cc(NC(=O)[C@H](N)C(C)C)n2)[C@]2(C)[C@H](C)CC[C@]3(CCC(=O)[C@H]32)[C@@H](C)[C@@H]1O | 0.125 (≈ 0.207 µM)
C=C[C@]1(C)C[C@@H](OC(=O)CSc2nc(O)cc(NC(=O)[C@H]3CCCCN3)n2)[C@]2(C)[C@H](C)CC[C@]3(CCC(=O)[C@H]32)[C@@H](C)[C@@H]1O | 2 (≈ 3.25 µM)
C=C[C@]1(C)C[C@@H](OC(=O)CSCCN(CC)CC)[C@]2(C)[C@H](C)CC[C@]3(CCC(=O)[C@H]32)[C@@H](C)[C@@H]1O.O=C(O)/C=C/C(=O)O [TIAMULIN FUMARATE] | 0.25
